Data as given in ChEMBL document CHEMBL1770086, “Design and synthesis of benzoxazole containing indole analogs as peroxisome proliferator-activated receptor-γ/δ dual agonists” (Bioorg Med Chem Lett, 2011).
Calls of active or inactive are those of the source.

Columns and labels:
Assay type in all cases: functional, cell-based
Conditions in all cases: CV-1
[1] = molecular target: T1, Peroxisome proliferator-activated receptor delta (Mus musculus) (UniProt P35396); experiment: Agonist activity at mouse PPARdelta expressed in CV1 cells co-expressing tk-PPRE-luciferase vector assessed as transient transactivation at 20 uM after 24 hrs by luciferase reporter gene transactivation assay relative to GW0742
T1 sequence (whole entry): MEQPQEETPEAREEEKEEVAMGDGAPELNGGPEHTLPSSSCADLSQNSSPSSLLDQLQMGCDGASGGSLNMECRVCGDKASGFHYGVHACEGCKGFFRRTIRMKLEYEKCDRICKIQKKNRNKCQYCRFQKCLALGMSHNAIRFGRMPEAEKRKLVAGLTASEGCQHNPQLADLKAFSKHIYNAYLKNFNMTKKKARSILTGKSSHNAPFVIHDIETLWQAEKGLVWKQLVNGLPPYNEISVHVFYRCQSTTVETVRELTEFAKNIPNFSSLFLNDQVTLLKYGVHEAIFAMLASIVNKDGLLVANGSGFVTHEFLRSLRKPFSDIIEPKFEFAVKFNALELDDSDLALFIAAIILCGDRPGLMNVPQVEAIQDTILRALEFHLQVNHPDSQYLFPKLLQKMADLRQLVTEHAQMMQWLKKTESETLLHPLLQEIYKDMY
In short: (§1)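 CV-1 cells seeded at 1.5 × 10⁵ cells/well in DMEM with 10% FBS. Transient transfection for 6 h with PPAR expression vector, tk-PPRE-luciferase reporter and β-galactosidase plasmid, then 24 h of compound exposure. Luciferase read in cell lysates. β-gal read as absorbance at 410 nm. Activity expressed as luciferase/β-gal. Not active means below 10% transactivation at 20 µM. At least three separate experiments.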

[2] = molecular target: T2, Peroxisome proliferator-activated receptor gamma (Mus musculus) (UniProt P37238); experiment: Agonist activity at mouse PPARgamma expressed in CV1 cells co-expressing tk-PPRE-luciferase vector assessed as transient transactivation at 20 uM after 24 hrs by luciferase reporter gene transactivation assay relative to rosiglitazone; in short: as §1
T2 sequence (whole entry): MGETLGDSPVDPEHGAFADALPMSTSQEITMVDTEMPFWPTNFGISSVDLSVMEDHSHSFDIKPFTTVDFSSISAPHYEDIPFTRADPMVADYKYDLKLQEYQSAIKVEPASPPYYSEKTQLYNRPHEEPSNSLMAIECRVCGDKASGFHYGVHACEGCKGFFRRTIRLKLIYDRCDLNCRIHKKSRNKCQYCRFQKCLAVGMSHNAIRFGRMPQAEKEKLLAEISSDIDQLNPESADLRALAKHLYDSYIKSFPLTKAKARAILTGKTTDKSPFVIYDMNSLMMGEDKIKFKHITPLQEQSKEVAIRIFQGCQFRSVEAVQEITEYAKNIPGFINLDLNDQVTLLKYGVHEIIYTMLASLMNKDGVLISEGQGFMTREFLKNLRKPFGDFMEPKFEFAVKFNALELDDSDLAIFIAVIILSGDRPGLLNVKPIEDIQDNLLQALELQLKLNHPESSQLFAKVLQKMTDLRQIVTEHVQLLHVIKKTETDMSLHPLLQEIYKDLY

[3] = molecular target: T3, Peroxisome proliferator-activated receptor alpha (Mus musculus) (UniProt P23204); experiment: Agonist activity at mouse PPARalpha expressed in CV1 cells co-expressing tk-PPRE-luciferase vector assessed as transient transactivation at 20 uM after 24 hrs by luciferase reporter gene assay relative to GW0746; in short: as §1
T3 sequence (whole entry): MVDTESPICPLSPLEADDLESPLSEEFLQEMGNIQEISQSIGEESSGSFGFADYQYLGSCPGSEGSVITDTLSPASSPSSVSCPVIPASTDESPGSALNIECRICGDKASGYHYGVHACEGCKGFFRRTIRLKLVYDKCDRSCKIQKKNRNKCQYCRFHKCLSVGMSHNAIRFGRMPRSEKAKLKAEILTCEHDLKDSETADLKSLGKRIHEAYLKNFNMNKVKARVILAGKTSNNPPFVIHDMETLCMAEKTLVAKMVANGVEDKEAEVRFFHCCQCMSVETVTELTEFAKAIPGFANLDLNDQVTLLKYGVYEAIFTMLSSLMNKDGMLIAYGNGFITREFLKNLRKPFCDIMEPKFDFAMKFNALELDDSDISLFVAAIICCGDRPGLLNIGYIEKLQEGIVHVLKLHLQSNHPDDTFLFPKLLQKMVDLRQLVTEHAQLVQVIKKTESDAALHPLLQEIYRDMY

Q: What does the source list for `CCn1cc(CC(=O)O)c2cc(OCCN(C)c3nc4ccccc4o3)ccc21`?
A: Activity [1]: 32.9%; Activity [2]: 66.7%; Activity [3]: inactive

Q: Which results are given for `COC(=O)Cc1cn(C(=O)c2ccc(Cl)cc2)c2ccc(OCCCN(C)c3nc4ccccc4o3)cc12`?
A: Activity [1]: 18.3%; Activity [2]: 28.9%; Activity [3]: inactive

Q: For `CN(CCCOc1ccc2c(c1)c(CC(=O)O)cn2CC(=O)O)c1nc2ccccc2o1`, which Activity [1] is on record?
A: inactive

Q: And the Activity [2]?
A: inactive

Q: And the Activity [3]?
A: inactive

Q: `CN(CCOc1ccc2c(c1)c(CC(=O)O)cn2C)c1nc2ccccc2o1` was tested. Which Activity [1] did it give?
A: inactive

Q: And the Activity [2]?
A: 58.6%

Q: And the Activity [3]?
A: 28%

Q: What does the source list for `CN(CCOc1ccc2cc(C(=O)O)[nH]c2c1)c1nc2ccccc2o1`?
A: Activity [1]: inactive; Activity [2]: inactive; Activity [3]: inactive

Q: What does the source list for `COC(=O)Cc1c[nH]c2ccc(OCCCN(C)c3nc4ccccc4o3)cc12`?
A: Activity [1]: inactive; Activity [2]: 42.1%; Activity [3]: inactive

Q: With `CN(CCOc1ccc2[nH]cc(CC(=O)O)c2c1)c1nc2ccccc2o1` as the compound, how does the Activity [1] read?
A: inactive

Q: And the Activity [2]?
A: 28.1%

Q: What about the Activity [3] of the same compound?
A: inactive

Q: `CN(CCOc1ccc2cc(C(=O)O)n(Cc3ccccc3)c2c1)c1nc2ccccc2o1` was tested. Which Activity [1] did it give?
A: 33.4%

Q: What about the Activity [2] of the same compound?
A: 43.9%

Q: What about the Activity [3] of the same compound?
A: 10%

Q: Which Activity [1] does the source give for `CN(CCOc1ccc2cc(C(=O)O)[nH]c2c1)c1nc2ccccc2s1` here?
A: 14.6%

Q: And the Activity [2]?
A: inactive

Q: And the Activity [3]?
A: inactive

Q: Which results are given for `COC(=O)Cc1cn(Cc2ccc(F)cc2)c2ccc(OCCCN(C)c3nc4ccccc4o3)cc12`?
A: Activity [1]: inactive; Activity [2]: inactive; Activity [3]: inactive

Q: Which results are given for `CN(CCCOc1ccc2[nH]cc(CC(=O)O)c2c1)c1nc2ccccc2o1`?
A: Activity [1]: inactive; Activity [2]: 18.3%; Activity [3]: inactive

Q: `CN(CCOc1ccc2cc(C(=O)O)n(C)c2c1)c1nc2ccccc2s1` was tested. Which Activity [1] did it give?
A: 27.9%

Q: And the Activity [2]?
A: 29.6%

Q: And the Activity [3]?
A: 13.6%

Q: For `CN(CCOc1ccc2cc(C(=O)O)n(C)c2c1)c1nc2ccccc2o1`, which Activity [1] is on record?
A: inactive

Q: What about the Activity [2] of the same compound?
A: inactive

Q: And the Activity [3]?
A: inactive

Q: What does the source list for `COC(=O)Cc1cn(CC(=O)OC)c2ccc(OCCCN(C)c3nc4ccccc4o3)cc12`?
A: Activity [1]: inactive; Activity [2]: 37.1%; Activity [3]: inactive

Q: How did the Activity [1] turn out when `CN(CCCOc1ccc2c(c1)c(CC(=O)O)cn2Cc1ccc(F)cc1)c1nc2ccccc2o1` was run?
A: inactive

Q: What about the Activity [2] of the same compound?
A: 15.8%

Q: And the Activity [3]?
A: 13.3%

Q: What does the source list for `CCn1c(C(=O)O)cc2ccc(OCCN(C)c3nc4ccccc4s3)cc21`?
A: Activity [1]: 68.8%; Activity [2]: 66.4%; Activity [3]: 16.7%

Q: What does the source list for `CCn1c(C(=O)O)cc2ccc(OCCN(C)c3nc4ccccc4o3)cc21`?
A: Activity [1]: inactive; Activity [2]: 23.3%; Activity [3]: inactive
